The species named for one data set is Homo sapiens. In words: Ratio of Ki for Non-competitive inhibition of human recombinant LDHB to Ki for non-competitive inhibition of human recombinant LDHA.
The subject of data set [1] is Hepatocyte. In words: Inhibition of GO/LDHA in hyperoxaluric-primary hepatocyte isolated from Grhpr-knockdown PH2 C57BL/6 mouse assessed as relative oxalate output at 10 uM measured at 24 hrs in the presence of glycolate relative to control. In kind it is cell-based. A digest of the protocol:
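Grhpr-/- mouse primary hepatocytes cultured with 10 mM glycolate, inhibitor at 10 μM; extracellular oxalate determined colorimetrically at 24 and 48 h post-treatment, expressed relative to untreated medium (RO); negative RO means below detection limit; three/four replicates, mean ± SD.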

In data set [2] the target is T1, Prostaglandin G/H synthase 1 (Ovis aries, UniProt P05979).
T1 sequence (P05979 whole entry): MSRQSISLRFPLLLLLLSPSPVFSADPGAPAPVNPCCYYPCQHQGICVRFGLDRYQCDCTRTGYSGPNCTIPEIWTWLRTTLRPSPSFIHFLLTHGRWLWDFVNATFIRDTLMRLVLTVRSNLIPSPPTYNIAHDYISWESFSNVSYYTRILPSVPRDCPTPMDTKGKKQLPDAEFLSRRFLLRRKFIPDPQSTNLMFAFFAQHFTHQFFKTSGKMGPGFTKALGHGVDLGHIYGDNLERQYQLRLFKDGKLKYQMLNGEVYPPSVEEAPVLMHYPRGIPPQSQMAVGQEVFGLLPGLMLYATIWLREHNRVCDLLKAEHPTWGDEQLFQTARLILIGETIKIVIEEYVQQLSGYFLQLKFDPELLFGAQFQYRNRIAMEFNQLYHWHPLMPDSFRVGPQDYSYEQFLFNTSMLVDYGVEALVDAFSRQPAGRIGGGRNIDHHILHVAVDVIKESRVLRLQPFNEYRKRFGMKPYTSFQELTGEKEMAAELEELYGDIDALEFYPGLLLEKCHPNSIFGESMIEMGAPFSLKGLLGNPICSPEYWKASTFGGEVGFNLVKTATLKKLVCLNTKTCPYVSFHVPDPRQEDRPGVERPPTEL
The data set is described as follows: Inhibition of ovine COX-1 using arachidonic acid as substrate measured every 60 sec for 10 mins by fluorescence based assay.

In data set [3] the test system is Hepatocyte. The data set is described as follows: Cytotoxicity against hyperoxaluric-primary hepatocyte isolated from Grhpr-knockdown PH2 C57BL/6 mouse assessed as cell death at 10 uM by MTS assay. In kind it is toxicity, cell-based. To be noted: hepatocytes, Grhpr-knockdown PH2 (primary hyperoxaluria type 2). The gist of the method: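 Primary hepatocytes from Agxt1-/- (PH1, 5 mM glycolate), Grhpr-/- (PH2, 10 mM glycolate) or Hoga1-/- (PH3, 10 mM hydroxyproline) mice, incubated with inhibitor at 10 μM; viability followed through the oxalate assay by MTS tetrazolium method.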
A general note: Tetrazolium dyes change colour on reduction, which living cells bring about.

The target in another data set is T2, 2-Hydroxyacid oxidase 1 (Homo sapiens, UniProt Q9UJM8).
T2 sequence (Q9UJM8 whole entry): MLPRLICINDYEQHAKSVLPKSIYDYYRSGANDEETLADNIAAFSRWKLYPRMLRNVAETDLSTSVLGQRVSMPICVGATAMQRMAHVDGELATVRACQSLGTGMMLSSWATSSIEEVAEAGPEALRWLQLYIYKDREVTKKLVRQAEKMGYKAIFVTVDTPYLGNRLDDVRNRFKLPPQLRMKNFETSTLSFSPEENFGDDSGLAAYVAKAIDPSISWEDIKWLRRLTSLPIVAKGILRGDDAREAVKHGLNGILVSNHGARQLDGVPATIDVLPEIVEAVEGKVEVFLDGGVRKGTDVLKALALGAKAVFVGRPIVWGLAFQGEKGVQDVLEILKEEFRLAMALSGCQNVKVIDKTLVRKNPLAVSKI
In words: Inhibition of N-terminal His-tagged human recombinant glycolate oxidase expressed in Escherichia coli BL21 (DE3) cells using glycolate as substrate preincubated for 10 mins followed by substrate addition and measured after 10 mins by Amplex red and horseradish peroxidase based fluorescence assay.

In data set [4] the target is T3, 2-Hydroxyacid oxidase 1 (Homo sapiens) (UniProt Q9UJM8).
T3 sequence (whole entry): T2 sequence (Q9UJM8 whole entry)
The data set is described as follows: Non-competitive mixed inhibition of N-terminal His-tagged human recombinant glycolate oxidase expressed in Escherichia coli BL21 (DE3) cells assessed as decrease in Vmax with increase in apparent Km using glycolate as substrate upto 60 microM.

The results in this text go back to ChEMBL document CHEMBL5120856, “New salicylic acid derivatives, double inhibitors of glycolate oxidase and lactate dehydrogenase, as effective agents decreasing oxalate production” (Eur J Med Chem, 2022).

Active and inactive are the calls of the source. The calls are words filed in the database; no cut-off is given here.

`N.N.O=C(O)c1cc(-c2ccc(CN(Cc3ccccc3)Cc3ccc(-c4ccc(O)c(C(=O)O)c4)o3)o2)ccc1O`: the Ratio in the data set filed under Homo sapiens came out at 8. In addition, the fold change (FC) in the data set with Hepatocyte [1] came to 0.59. Also, the IC50 in data set [2] came to 24 µM; at 2-Hydroxyacid oxidase 1, 1.5 µM. For the same molecule, the Activity result with Hepatocyte [3] is reported as “Non-Toxic”. In addition, the inhibition entry in data set [4] was “Active”.

One may read the IC50 as the concentration needed to halve the response being measured.
